How the values were obtained:
[1] = species on record: Mus musculus; assay: Effective dose against Pseudomonas aeruginosa infection in mice; type: functional
Procedure, shortened: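 B6D2F1 mice made myelosuppressed with cyclophosphamide 200 mg/kg sc on day -4. Compound given iv as Tris salt on day -1. Survival scored over 4 days, groups of 10. ED50 obtained by Probit analysis.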

[2] = species on record: Mus musculus; assay: Compound was tested for its potency to induce TNF-alpha in murine macrophage cultures in the absence of INF at 1 mg/mL concentration; type: functional
Procedure, shortened: (§1)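 Bone marrow cells from B6D2F1 mouse femurs differentiated 8-10 days at 37 °C, 5% CO2 in DMEM with 10% FCS, 5% horse serum and 20% L929 supernatant (CSF-1). Macrophages at 10⁶ cells/mL adhered 3 h, then incubated overnight without IFN-γ. Washed, exposed 4 h to compound in serum-free medium. Supernatant TNF-α measured by cytotoxicity to actinomycin-D-treated L929 cells, as IU/mL.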

[3] = species on record: Mus musculus; assay: Compound was tested for its potency to induce TNF-alpha in murine macrophage cultures in the absence of INF at 10 mg/mL concentration; type: functional; procedure, shortened: as §1
[4] = species on record: Mus musculus; assay: Compound was tested for its potency to induce TNF-alpha in murine macrophage cultures in the presence of INF at 10 mg/mL concentration; type: functional
Procedure, shortened: (§2)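 Macrophages derived from B6D2F1 mouse bone marrow (8-10 days with L929 supernatant as CSF-1 source), plated at 10⁶ cells/mL. Adherent cells primed overnight with 100 units/mL interferon γ, washed, then incubated 4 h with compound in serum-free medium. TNF-α in supernatants determined by cytotoxicity to actinomycin-D-treated L929 cells, as IU/mL.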

[5] = system: Mus musculus; assay: Nonspecific resistance against Pseudomonas aeruginosa infection in mice; administration of a single dose (12.5 mg/kg) 1 day prior to infection, group size 10 mice; type: functional
Procedure, shortened: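 B6D2F1 mice given cyclophosphamide 200 mg/kg s.c. on day -4, then a single i.v. dose of 12.5 mg/kg on day -1 (Tris salts). Survival scored after 4 days of observation. Groups of 10 mice.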

[6] = The endotoxic potential (LD50) by iv administration and ip administration of galactosamine (400 mg/kg); type: ADME, organism-based; settings: mouse, in vivo
Procedure, shortened: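 C57BL/6 mice, groups of six. Serial dilutions given i.v. by tail vein (0.2 mL, saline, or isotonic glucose with 1% ethanol) together with galactosamine 400 mg/kg i.p. LD50 calculated by probit analysis from survivors at 1 day.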

[7] = species on record: Mus musculus; assay: Compound was tested for its potency to induce TNF-alpha in murine macrophage cultures in the presence of INF at 1 mg/mL concentration; type: functional; procedure, shortened: as §2

With `CCCCCCCCCCCC(O)CC(=O)NC1C(OC(=O)CC[C@@H](NC(=O)CC(O)CCCCCCCCCCC)C(=O)O)OC(CO)C(O)C1OC(=O)CC(O)CCCCCCCCCCC` (stereo partly drawn) the ED50 [1] was 0.3 mg/kg, the Activity [2] was 518 IU ml-1 and the Activity [3] was 688 IU ml-1. The Activity [4] was greater than 2409 IU ml-1, the NSR survival rate [5] was 10 and the LD50 [6] was 0.04 mg/kg. For the same molecule, the Activity [7] was greater than 2409 IU ml-1.

Molecule `CCCCCCCCCCCC(O)CC(=O)NC1C(OC(=O)CC[C@H](NC(=O)CC(O)CCCCCCCCCCC)C(=O)O)OC(CO)C(O)C1NC(=O)CC(O)CCCCCCCCCCC` (stereo partly drawn) has an ED50 [1] of 1.5 mg/kg, an Activity [2] of 175 IU ml-1 and an Activity [3] of 1069 IU ml-1. The Activity [4] was 1570 IU ml-1, the NSR survival rate [5] was 8 and the LD50 [6] was 0.2 mg/kg. It also gave an Activity [7] of 294 IU ml-1.

For `CCCCCCCCCCCC(O)CC(=O)NC1C(OC(=O)C[C@@H](NC(=O)CC(O)CCCCCCCCCCC)C(=O)O)OC(CO)C(O)C1OC(=O)CC(O)CCCCCCCCCCC` (stereo partly drawn), the ED50 [1] was 3.1 mg/kg, the Activity [2] was 218 IU ml-1 and the Activity [3] was 618 IU ml-1. It also gave an Activity [4] of 2768 IU ml-1, an NSR survival rate [5] of 10 and an LD50 [6] of less than 0.05 mg/kg. For the same molecule, the Activity [7] was 2708 IU ml-1.

For `CCCCCCCCCCCC(O)CC(=O)NC1C(OCCCN(CC(=O)O)C(=O)CC(O)CCCCCCCCCCC)OC(CO)C(O)C1OC(=O)CC(O)CCCCCCCCCCC` (stereo not drawn), the ED50 [1] was 1.5 mg/kg, the Activity [2] was 523 IU ml-1 and the Activity [3] was 1498 IU ml-1. For the same molecule, the Activity [4] was 3050 IU ml-1, the NSR survival rate [5] was 10 and the LD50 [6] was 0.1 mg/kg. The Activity [7] was 920 IU ml-1.

For `CCCCCCCCCCCC(O)CC(=O)NC1C(OCCCN(CC(=O)O)C(=O)CC(O)CCCCCCCCCCC)OC(CO)C(O)C1O` (stereo not drawn), the Activity [3] was 0 IU ml-1, the Activity [4] was 0 IU ml-1 and the NSR survival rate [5] was 3. For the same molecule, the LD50 [6] was greater than 5 mg/kg.

In the case of `CCCCCCCCCCCC(O)CC(=O)NC1C(OC(=O)CC[C@@H](NC(=O)CC(O)CCCCCCCCCCC)C(=O)O)OC(CO)C(O)C1NC(=O)CC(O)CCCCCCCCCCC` (stereo partly drawn), the ED50 [1] was greater than 25 mg/kg, the Activity [2] was 27 IU ml-1 and the Activity [3] was 464 IU ml-1. It also gave an Activity [4] of 609 IU ml-1, an NSR survival rate [5] of 3 and an LD50 [6] of 5.1 mg/kg. The Activity [7] was 151 IU ml-1.

With `CCCCCCCCCCCC(O)CC(=O)NC1C(OC(=O)C[C@H](NC(=O)CC(O)CCCCCCCCCCC)C(=O)O)OC(CO)C(O)C1OC(=O)CC(O)CCCCCCCCCCC` (stereo partly drawn) the ED50 [1] was greater than 12.5 mg/kg, the Activity [2] was 0 IU ml-1 and the Activity [3] was 446 IU ml-1. The Activity [4] was 899 IU ml-1, the NSR survival rate [5] was 8 and the LD50 [6] was 1 mg/kg. For the same molecule, the Activity [7] was 25 IU ml-1.

In the case of `CCCCCCCCCCCC(O)CC(=O)NC1C(OC(=O)CC[C@H](NC(=O)CC(O)CCCCCCCCCCC)C(=O)O)OC(CO)C(O)C1OC(=O)CC(O)CCCCCCCCCCC` (stereo partly drawn), the ED50 [1] was 5.7 mg/kg, the Activity [2] was 270 IU ml-1 and the Activity [3] was 576 IU ml-1. The Activity [4] was 3285 IU ml-1, the NSR survival rate [5] was 9 and the LD50 [6] was 0.3 mg/kg. The Activity [7] was 1511 IU ml-1.
